Results from ChEMBL document CHEMBL4376891, “Benzenesulfonamide Derivatives as Calcium/Calmodulin-Dependent Protein Kinase Inhibitors and Antiviral Agents against Dengue and Zika Virus Infections” (J Med Chem, 2020).
Active and inactive are the calls of the source. No cut-off for these calls is given here.

Assays:
dengue virus type 2 [1] = experiment: Antiviral activity against DENV-2 NGC-N infected in Stat1-/- mouse assessed as improvement in overall mouse survival at 4 mg/kg, po dosed 8 hrs after infection and ending at day 6 after infection (8 hrs delay) relative to control; type: functional
Zika virus [2] = experiment: Antiviral activity against Zika virus infected in human BE(2)-C cells assessed as reduction in viral entry at 3.125 to 6.25 uM incubated for 90 mins by plaque-forming assay relative to control; type: functional; parameters: scale not given: the % may be the effect or the level left
Method in brief: (§1)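 Virus entry: BE(2)C cells were incubated with DENV-2 or ZIKV for 90 min at 4 °C and washed cold. Cells were then treated with 3.125 or 6.25 μM compound at 37 °C for 1 h. Non-internalized virus was inactivated with 0.1 M glycine, pH 3, for 5 min. Cells were lysed by needle passage, and internalized virus was titrated by plaque assay. Mean ± SD, n = 3.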

dengue virus type 2 [3] = experiment: Antiviral activity against Dengue virus 2 infected in human BE(2)-C cells assessed as NS3 protein expression at 0.39 uM incubated for 48 hrs by Western blot analysis (reference value: 100%); type: functional
Method in brief: (§2)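 BE(2)C neuroblastoma cells in RPMI 1640 with 10% FBS were infected with DENV-2 PL046 at MOI 0.1 for 48 h, without or with compound at increasing concentrations. NS3 was immunoblotted with actin as loading control. The NS3:actin densitometry ratio was expressed as % of the DMSO control. Mean ± SD of 3 independent experiments.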

dengue virus type 2 [4] = experiment: Antiviral activity against eGFP-fused Dengue virus 2 infected in human BE(2)-C cells assessed as viral infection level by measuring intensity of eGFP emission from infected cells at 3.13 uM incubated for 24 hrs relative to control; type: functional
Method in brief: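 BE(2)C cells, in RPMI 1640 with 10% FBS, were infected with DENV-2-eGFP reporter virus (MOI 1) for 24 h with or without compound, using DMSO as solvent control. Cells were fixed in 4% paraformaldehyde and stained with Hoechst, then imaged by high-content analysis. eGFP intensity per cell number is given as % of solvent control. Values are means of 3 experiments.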

dengue virus type 2 [5] = experiment: Antiviral activity against DENV-2 NGC-N infected in Stat1-/- mouse assessed as effect on overall mouse survival at 2 to 8 mg/kg/day, po dosed immediately following viral infection followed by daily dosing for 6 days; type: functional, organism-based
dengue virus type 2 [6] = experiment: Antiviral activity against DENV-2 NGC-N infected in Stat1-/- mouse assessed as improvement in mouse survival by measuring median survival time at 4 to 8 mg/kg, po dosed 8 hrs after infection and ending at day 6 after infection (8 hrs delay) (reference value: 8 days); type: functional
Zika virus [7] = experiment: Antiviral activity against Zika virus infected in human BE(2)-C cells transfected with shCaMKIIalpha assessed as NS3 protein expression at 3.125 uM incubated for 48 hrs by Western blot analysis (reference value: 100%); type: functional
Zika virus [8] = experiment: Antiviral activity against Zika virus infected in Stat1-/- mouse assessed as time delay in virus-induced mouse mortality at 8 mg/kg/day, po dosed immediately following viral infection followed by daily dosing for 6 days (reference value: 13 days); type: functional
dengue virus type 2 [9] = experiment: Antiviral activity against Dengue virus 2 infected in human BE(2)-C cells transfected with shCaMKIIalpha assessed as NS3 protein expression at 3.125 uM incubated for 48 hrs by Western blot analysis (reference value: 100%); type: functional
Influenza A virus = experiment: Antiviral activity of Influenza A virus (H1N1) infected in human HMC3 cells assessed as reduction in nucleoprotein protein expression at 0.781 to 12.5 uM incubated for 24 hrs by immunofluorescence microscopy; type: functional, organism-based
Zika virus [10] = experiment: Antiviral activity against Zika virus infected in human HMC3 cells assessed as reduction in viral progeny production at 1.56 to 12.5 uM incubated for 48 hrs by Virus titer assay; type: functional, organism-based
Method in brief: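 HMC3 microglia were grown in MEM with 10% FBS and infected with ZIKV PRVABC59 (MOI 0.1) for 48 h at the specified concentrations. Viral protein was read by immunofluorescence with Hoechst nuclear stain. Infectious progeny was titred by plaque assay on Vero cells (log PFU/mL). DMSO served as the solvent control.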

dengue virus type 2 [11] = experiment: Antiviral activity against Dengue virus 2 infected in human HMC3 cells assessed as reduction in viral progeny production at 1.56 to 12.5 uM incubated for 48 hrs by Virus titer assay; type: functional, organism-based
Method in brief: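 Human microglial HMC3 cells in MEM with 10% FBS were infected with DENV-2 PL046 at MOI 0.1 for 48 h in the presence of noncytotoxic compound concentrations. Progeny virus was titrated by plaque assay on BHK-21 cells, expressed as log PFU/mL.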

Zika virus [12] = experiment: Antiviral activity against Zika virus infected in human BE(2)-C cells assessed as NS3 protein expression at 12.5 uM incubated for 48 hrs by Western blot analysis (reference value: 100%); type: functional
Method in brief: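 BE(2)C cells were infected with ZIKV PRVABC59 at MOI 0.1 for 48 h, with or without compound at increasing concentrations. Viral protein was immunoblotted with actin as loading control. The band-density ratio was given as % of the solvent control. Mean ± SD, 3 independent experiments.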

dengue virus type 2 [13] = experiment: Antiviral activity against DENV-2 NGC-N infected in Stat1-/- mouse assessed as overall mouse survival at 4 mg/kg, po dosed immediately following viral infection followed by daily dosing for 6 days (reference value: 0%); type: functional; settings: 144 h
dengue virus type 2 [14] = experiment: Antiviral activity against Dengue virus 2 infected in human BE(2)-C cells assessed as NS3 protein expression at 1.56 uM incubated for 48 hrs by Western blot analysis (reference value: 100%); type: functional; method in brief: as §2
Zika virus [15] = experiment: Antiviral activity against Zika virus infected in human BE(2)-C cells transfected with shLacZ assessed as NS3 protein expression at 3.125 uM incubated for 48 hrs by Western blot analysis (reference value: 100%); type: functional
dengue virus type 2 [16] = experiment: Antiviral activity against Dengue virus 2 infected in human BE(2)-C cells transfected with shLacZ assessed as NS3 protein expression at 6.25 uM incubated for 48 hrs by Western blot analysis (reference value: 100%); type: functional
dengue virus type 2 [17] = experiment: Antiviral activity against Dengue virus 2 infected in human BE(2)-C cells assessed as NS3 protein expression at 6.25 uM incubated for 48 hrs by Western blot analysis (reference value: 100%); type: functional; method in brief: as §2
dengue virus type 2 [18] = experiment: Antiviral activity against Dengue virus 2 infected in human BE(2)-C cells assessed as reduction in viral entry at 3.125 to 6.25 uM incubated for 90 mins by plaque-forming assay; type: functional, organism-based; method in brief: as §1
BE(2)-C = experiment: Cytotoxicity against human BE(2)-C cells assessed as reduction in cell viability up to 12.5 uM incubated overnight by trypan blue assay relative to control; type: cell-based
Method in brief: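 Viable BE(2)C cell number after overnight exposure to compound up to 12.5 μM, counted by trypan blue exclusion; expressed as percent of solvent control, mean ± SD of 3 independent experiments.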

dengue virus type 2 [19] = experiment: Antiviral activity against Dengue virus 2 infected in human BE(2)-C cells assessed as NS3 protein expression at 0.78 uM incubated for 48 hrs by Western blot analysis (reference value: 100%); type: functional; method in brief: as §2

COc1ccc(S(=O)(=O)N(CCCC(=O)C2CCCCCC2)c2ccccc2)cc1
Activity (dengue virus type 2 [1]): 40% | Activity (Zika virus [2]): 80% | Activity (dengue virus type 2 [3]): 90.8% | Activity (dengue virus type 2 [4]): 9.6% | Activity (dengue virus type 2 [5]): inactive | MST (dengue virus type 2 [6]): 10 days | Activity (Zika virus [7]): 101% | Time (Zika virus [8]): 18 days | Activity (dengue virus type 2 [9]): 95.1% | Activity (Influenza A virus): Active | Activity (Zika virus [10]): Active | Activity (dengue virus type 2 [11]): Active | Activity (Zika virus [12]): 0.1% | survival at 4 mg/kg (dengue virus type 2 [13]): 60% | Activity (dengue virus type 2 [14]): 75.2% | Activity (Zika virus [15]): 102% | Activity (dengue virus type 2 [16]): 34.6% | Activity (dengue virus type 2 [17]): 23.1% | Activity (dengue virus type 2 [18]): Dose-dependent effect | Activity (BE(2)-C): Non-Toxic | Activity (dengue virus type 2 [19]): 85.4%
